This note sets out measurements from ChEMBL document CHEMBL4433211, “Discovery of the First-in-Class GSK-3β/HDAC Dual Inhibitor as Disease-Modifying Agent To Combat Alzheimer's Disease” (ACS Med Chem Lett, 2019).

One data set relates to Microglia. The data set is described as follows: Immunomodulatory activity in LPS treated Wistar rat primary microglial cells assessed as effect on TREM2 expression level at 5 to 50 uM incubated for 24 hrs by western blot analysis. Format: functional, cell-based. The gist of the method: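 Primary microglial cells treated 24 h with LPS in presence or absence of test compound; NOS2, MRC1 and TREM2 protein assessed by Western blot, normalized to GAPDH.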
In general terms: A western blot detects proteins with antibodies after separation by electrophoresis.

Data set [1] addresses Glycogen synthase kinase-3 beta (Homo sapiens, UniProt P49841). The data set is described as follows: Inhibition of GSK3beta in human SH-SY5Y cells assessed as reduction in copper-induced tau hyperphosphorylation at 10 uM preincubated for 1 hr followed by copper addition and measured after 26 hrs by ELISA. Format: cell-based. Conditions: in the assay text read “16 hrs” for “26 hrs”. The gist of the method:
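Differentiated SH-SY5Y cells pretreated 1 h with test agent (LiCl 10 mM reference; compounds 10 μM), then copper 400 μM for 16 h; cells scraped, phospho-tau quantified by immunoenzymatic assay at 450 nm; mean ± SEM.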
Background: ELISA stands for enzyme-linked immunosorbent assay.

The target of data set [2] is Histone deacetylase (Homo sapiens) (UniProt Q13547+O15379+Q9UBN7+Q92769+Q9UQL6+Q8WUI4+Q9BY41+Q96DB2+P56524+Q9UKV0+Q969S8). The data set is described as follows: Inhibition of HDAC in human SH-SY5Y cells assessed as increase in acetylation of histone 3 at lysines 9/14 at 5 uM incubated for 30 hrs by Western blot analysis. Format: cell-based. The gist of the method: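 Human neuroblastoma SH-SY5Y cells treated 30 h at 0.1, 1.0 and 5.0 μM; cell lysates probed by Western blot for acetylated α-tubulin (HDAC6 cellular marker) and histone H3 acetylated at lysines 9/14 (H3K9K14ac).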

In data set [3] the test system is SH-SY5Y. The data set is described as follows: Induction of neurogenesis in human SH-SY5Y cells assessed as upregulation of MAP-2 mRNA at 10 uM incubated for 24 hrs by RT-PCR analysis. Format: functional, cell-based. The gist of the method: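 SH-SY5Y cells treated 24 h (10 μM, or 1 μM for one parent compound; retinoic acid positive control); GAP43, N-myc and MAP-2 mRNA measured by RT-PCR, expressed as fold of control.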

The nature of data set [4]: Toxicity in zebra fish embryo assessed as lethality at < 100 uM dosed at 5 hpf and measured after 44 to 48 hpf by microscopic based assay. The format is organism-based, Danio rerio. The note with it: zebrafish, in vivo. The gist of the method: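 Wild-type zebrafish embryos exposed to the compound at concentrations below 100 μM, including 25, 50 and 75 μM. Control embryos were kept in 2% DMSO vehicle. Embryos were scored for lethality, and their morphology, including tail and eye formation, was inspected by imaging.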

Data set [5] deals with SH-SY5Y. Nature of the data set: Cytotoxicity against human SH-SY5Y cells up to 100 uM incubated for 24 hrs by MTS assay. Format: cell-based. The gist of the method: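 SH-SY5Y cells exposed to test compound for 24 h at 37 °C; viability read by MTS assay and expressed as % of untreated control.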
Data set [6] has as its system SH-SY5Y. Nature of the data set: Cytoprotective activity against human SH-SY5Y cells assessed as restoration of H2O2-induced p53 expression level at 10 uM incubated for 24 hrs. The format is functional, cell-based. The gist of the method:
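SH-SY5Y cells exposed to H2O2 (50 μM) with or without test compound (10 μM); p53 protein levels then measured.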

The nature of data set [7]: Aqueous solubility of the compound in PBS incubated for 24 hrs under continuous stirring condition by UV spectrometric assay. The format is physicochemical.
Data set [8] is described as follows: Toxicity in zebra fish embryo assessed as development perturbation at 75 uM dosed at 5 hpf and measured after 44 to 48 hpf by microscopic based assay. Conditions: zebrafish, in vivo. Format: organism-based, Danio rerio.

Structures are written as SMILES. ≈ marks a conversion by molar mass, not a printed value. Calls of active or inactive are those of the source. The rule behind the calls is not given here.

Glycogen synthase kinase-3 beta, sequence (P49841 whole entry, looked up): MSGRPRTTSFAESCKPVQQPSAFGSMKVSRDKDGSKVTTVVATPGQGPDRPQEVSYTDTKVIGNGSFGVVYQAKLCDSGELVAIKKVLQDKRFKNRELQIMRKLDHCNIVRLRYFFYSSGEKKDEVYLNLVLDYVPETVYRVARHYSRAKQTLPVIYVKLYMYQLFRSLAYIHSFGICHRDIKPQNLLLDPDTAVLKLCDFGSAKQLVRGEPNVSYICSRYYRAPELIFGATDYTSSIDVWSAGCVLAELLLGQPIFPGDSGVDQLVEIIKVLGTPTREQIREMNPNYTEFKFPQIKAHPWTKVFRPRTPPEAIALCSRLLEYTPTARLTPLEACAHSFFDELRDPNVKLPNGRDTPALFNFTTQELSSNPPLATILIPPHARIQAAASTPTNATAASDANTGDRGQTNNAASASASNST

For `O=C(CCCCCNC(=S)Nc1ccc2c(c1)C(=O)NC2=O)NO`, the outcome in the data set on Microglia was inactive. The inhibition entry in data set [1] was “Active”. Also, the inhibition entry in data set [2] was “inactive”. The outcome in the data set on SH-SY5Y [3] and with SH-SY5Y [6] was Active. For the same compound, the Activity result in data set [4] was “Non-Toxic”; with SH-SY5Y [5] it was “Non-Toxic”; in data set [8] it was “Toxic”. Also, the solubility – broadly, the dissolved amount per volume that the medium holds – at 24 h in data set [7] came out at 153 µM (≈ 53.8 µg/mL).
